Assays:
[1] = molecular target: T1, Endothelin-1 receptor (Homo sapiens) (UniProt P25101); assay: Percent inhibition at 10 uM of displacement of radiolabeled endothelin-1 [125-I]ET-1 from membranes prepared from cloned human Endothelin A receptor expressed in mouse erythroleukemic (MEL) cells; format: cell membranes
T1 sequence (whole entry): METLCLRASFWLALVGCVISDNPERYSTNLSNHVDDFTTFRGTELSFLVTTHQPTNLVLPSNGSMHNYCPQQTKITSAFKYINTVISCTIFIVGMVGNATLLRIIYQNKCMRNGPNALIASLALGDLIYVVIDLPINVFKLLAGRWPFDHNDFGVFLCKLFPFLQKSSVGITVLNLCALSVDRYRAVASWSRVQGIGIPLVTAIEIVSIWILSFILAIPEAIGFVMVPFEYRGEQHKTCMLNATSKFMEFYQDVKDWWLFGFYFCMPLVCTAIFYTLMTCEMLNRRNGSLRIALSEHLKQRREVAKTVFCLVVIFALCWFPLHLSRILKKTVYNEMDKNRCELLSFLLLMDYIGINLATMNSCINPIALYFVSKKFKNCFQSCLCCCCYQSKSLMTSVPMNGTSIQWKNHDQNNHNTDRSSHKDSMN

Endothelin-1 receptor [2] = molecular target: T2, Endothelin-1 receptor (Homo sapiens, UniProt P25101); assay: Inhibition of specific binding of [125-I]ET-1 to human endothelin A receptor
T2 sequence (P25101 whole entry): T1 sequence (whole entry)

Rattus norvegicus [3] = assay: Mean dose ratio(MDR) for inhibition of pressor response 3 hr after oral administration of compound at 10 mg/kg to conscious, normotensive rats; format: functional
Outline: (§1)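 Male Alderley Park Wistar rats (220–260 g, n = 6) were catheterized (arterial and venous) under Saffan anesthesia and tested conscious. Cumulative big ET-1 i.v. dose–response curves (0.1–4.0 nmol/kg) were run before and at set times after oral compound. The big ET-1 dose raising mean arterial pressure by 30 mmHg gave the dose-ratio shift, averaged to a mean dose ratio.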

Rattus norvegicus [4] = assay: Mean dose ratio(MDR) for inhibition of pressor response 0.5 hr after oral administration of compound at 10 mg/kg to conscious, normotensive rats; format: functional; outline: as §1
Rattus norvegicus [5] = assay: Mean dose ratio(MDR) for inhibition of pressor response 1 hr after oral administration of compound at 10 mg/kg to conscious, normotensive rats; format: functional; outline: as §1
Rattus norvegicus [6] = assay: Mean dose ratio(MDR) for inhibition of pressor response 5 min after intravenous administration of compound at 10 mg/kg to pithed rats; format: functional
Outline: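 Male Alderley Park Wistar rats (280–320 g, n = 4) were pithed under halothane, with arterial and venous catheters placed. Cumulative big ET-1 dose–response curves (0.1–4.0 nmol/kg) were run before and 5 min after i.v. compound. The big ET-1 dose raising mean arterial pressure by 30 mmHg gave the dose ratio, reported as a mean with 95% confidence limits.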

[7] = Acidity constant was measured; format: ADME
Rattus norvegicus [8] = assay: Mean dose ratio(MDR) for inhibition of pressor response 5 hr after oral administration of compound at 10 mg/kg to conscious, normotensive rats; format: functional; outline: as §1
Cavia porcellus = organism: Cavia porcellus; assay: Antagonism of ET-A induced contractile response in guinea pig portal vein; format: functional; details: read-out: pA2 (converted)
Outline: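 A portal vein ring (about 4 mm) from guinea pigs of either sex (>250 g, n = 3–6) was held for isometric recording of circular muscle in oxygenated Krebs (95% O2/5% CO2) at 32 °C. After about 1.5 h equilibration, a cumulative partial big ET-1 curve was run in 3-fold steps up to >100 mg tension.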

Endothelin-1 receptor [9] = molecular target: T2, Endothelin-1 receptor; assay: Inhibition of specific binding of [125-I] ET-1 to human Endothelin A receptor
Outline: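 Membranes from mouse erythroleukemic MEL-C88 cells expressing cloned human ETA were incubated with [125I]ET-1 (30 pM final) and competing ligands for 180 min at 30 °C. Incubation was stopped by filtration through GF/B filters, and bound radioligand was counted by gamma counting. pIC50 was taken from inhibition of specific binding; n is given per compound.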

Row | inhibition [1] [%] | IC50 (Endothelin-1 receptor [2]) [nM] | SMILES | other results
1 | 95 | 251 | CN(C)c1cccc2c(S(=O)(=O)Nc3ccc(Br)nc3)cccc12 | –
2 | 70 | 200 | CN(C)c1cccc2c(S(=O)(=O)Nc3ccc(Cl)nn3)cccc12 | –
3 | 96 | 631 | Cc1nc(Br)cnc1NS(=O)(=O)c1cccc2c(N(C)C)cccc12 | –
4 | 84 | 5010 | CN(C)c1cccc2c(S(=O)(=O)Nc3ccc(I)cn3)cccc12 | –
5 | 88 | 631 | CN(C)c1cccc2c(S(=O)(=O)Nc3cnc(Br)nc3)cccc12 | –
6 | 79 | 1580 | Cc1ccc(NS(=O)(=O)c2cccc3c(N(C)C)cccc23)nc1 | –
7 | 68 | 2510 | CCc1nc(Br)cnc1NS(=O)(=O)c1cccc2c(N(C)C)cccc12 | –
8 | 96 | 126 | CN(C)c1cccc2c(S(=O)(=O)Nc3cnc(Br)cn3)cccc12 | –
9 | 89 | 398 | Cc1cc(Cl)nnc1NS(=O)(=O)c1cccc2c(N(C)C)cccc12 | –
10 | 84 | 1580 | CN(C)c1cccc2c(S(=O)(=O)Nc3ncc(Cl)cn3)cccc12 | –
11 | 30 | 7940 | CN(C)c1cccc2c(S(=O)(=O)Nc3ccc(Cl)cc3)cccc12 | –
12 | 81 | 1260 | CN(C)c1cccc2c(S(=O)(=O)Nc3ccc(Cl)nc3)cccc12 | –
13 | 81 | – | CN(C)c1cccc2c(S(=O)(=O)Nc3ncc(Br)nc3O)cccc12 | –
14 | 80 | 2000 | CN(C)c1cccc2c(S(=O)(=O)Nc3ncc(Br)cn3)cccc12 | –
15 | 95 | 2000 | CN(C)c1cccc2c(S(=O)(=O)Nc3ccc(Cl)cn3)cccc12 | –
16 | 58 | 1000 | CN(C)c1cccc2c(S(=O)(=O)Nc3cnccn3)cccc12 | –
17 | 91 | 1260 | Cc1cnc(NS(=O)(=O)c2cccc3c(N(C)C)cccc23)cn1 | –
18 | 97 | 10 | COc1nc(Cl)cnc1NS(=O)(=O)c1cccc2c(N(C)C)cccc12 | MDR (Rattus norvegicus [3]): 2.54; Kb (Cavia porcellus): 63.1 nM; MDR (Rattus norvegicus [4]): 3.91; MDR (Rattus norvegicus [5]): 4.42; MDR (Rattus norvegicus [6]): 8.87; pKa [7]: 5; MDR (Rattus norvegicus [8]): 2.07
19 | 91 | 1580 | CN(C)c1cccc2c(S(=O)(=O)Nc3ccc(Br)cn3)cccc12 | –
20 | 94 | 316 | Cc1cc(Br)cnc1NS(=O)(=O)c1cccc2c(N(C)C)cccc12 | –
21 | 54 | – | CN(C)c1cccc2c(S(=O)(=O)Nc3ncccn3)cccc12 | –
22 | 97 | 158 | CN(C)c1cccc2c(S(=O)(=O)Nc3cnc(Cl)cn3)cccc12 | –
23 | 64 | 5010 | Cc1cc(NS(=O)(=O)c2cccc3c(N(C)C)cccc23)nnc1Cl | –

The next lines start with the compound.

Row | SMILES | inhibition [1] [%] | IC50 (Endothelin-1 receptor [2]) [nM] | other results
24 | CCOc1nc(Br)cnc1NS(=O)(=O)c1cccc2c(N(C)C)cccc12 | 92 | 501 | –
25 | CNc1cccc2c(S(=O)(=O)Nc3ncc(Br)nc3OC)cccc12 | 100 | 15.8 | –
26 | Cc1nc(NS(=O)(=O)c2cccc3c(N(C)C)cccc23)ccc1Br | 54 | 10000 | –
27 | CN(C)c1cccc2c(S(=O)(=O)Nc3ncc(Br)nc3C#N)cccc12 | < 30 | – | –
28 | COc1nc(C)cnc1NS(=O)(=O)c1cccc2c(N(C)C)cccc12 | 98 | 7.94 | –
29 | Cc1noc(NS(=O)(=O)c2cccc3c(N(C)C)cccc23)c1C [BMS-182874] | 98 | – | MDR (Rattus norvegicus [3]): 2.18; MDR (Rattus norvegicus [4]): 3.37; MDR (Rattus norvegicus [5]): 2.28; MDR (Rattus norvegicus [6]): 2.68; pKa [7]: 4.5; MDR (Rattus norvegicus [8]): 1.55
30 | CN(C)c1cccc2c(S(=O)(=O)Nc3cccnc3)cccc12 | < 30 | – | –
31 | CN(C)c1cccc2c(S(=O)(=O)Nc3ncc(Br)nc3OCc3ccccc3)cccc12 | < 30 | – | –
32 | CN(C)c1cccc2c(S(=O)(=O)Nc3ccc(Br)nn3)cccc12 | 95 | 251 | –
33 | COc1nc(Br)cnc1NS(=O)(=O)c1cccc2c(N(C)C)cccc12 | 93 | 63.1 | –
34 | CN(C)c1cccc2c(S(=O)(=O)Nc3ccccn3)cccc12 | < 30 | – | –
35 | Cc1ccc(NS(=O)(=O)c2cccc3c(N(C)C)cccc23)nn1 | 68 | 1580 | –
36 | CN(C)c1cccc2c(S(=O)(=O)Nc3ccc(C#N)nn3)cccc12 | < 30 | – | –
37 | CCNc1cccc2c(S(=O)(=O)Nc3ncc(Br)nc3OC)cccc12 | 95 | 2.51 | –
38 | CN(C)c1cccc2c(S(=O)(=O)Nc3ccc(Br)cc3)cccc12 | 72 | 3160 | –
39 | COc1nc(Br)cnc1NS(=O)(=O)c1cccc2ccccc12 | 83 | – | –
40 | COc1ccc(NS(=O)(=O)c2cccc3c(N(C)C)cccc23)nn1 | 92 | 316 | –
41 | CCCc1nc(Br)cnc1NS(=O)(=O)c1cccc2c(N(C)C)cccc12 | < 30 | – | –
42 | CCOc1ccc(NS(=O)(=O)c2cccc3c(N(C)C)cccc23)nn1 | 64 | 3980 | –
43 | CN(C)c1cccc2c(S(=O)(=O)Nc3cccnn3)cccc12 | < 30 | – | –
44 | CCN(C)c1cccc2c(S(=O)(=O)Nc3ncc(Br)nc3OC)cccc12 | 99 | – | IC50 (Endothelin-1 receptor [9]): 12.6 nM
45 | CN(C)c1cccc2c(S(=O)(=O)Nc3ncc(Br)[nH]c3=O)cccc12 | – | 5010 | –

— ChEMBL document CHEMBL1129980, “New non-peptide endothelin-A receptor antagonists: synthesis, biological properties, and structure-activity relationships of 5-(dimethylamino)-N-pyridyl-,-N-pyrimidinyl-,-N-pyridazinyl-, and -N-pyrazinyl-1-naphthalenesulfonamides” (J Med Chem, 1997)
